{
  "source": "paper PMC7004511",
  "about": "(Cancer Science, 2020)",
  "key": {"[1]": {"assay": "Pharmacokinetics of gefitinib in plasma", "assay_type": "in vivo, human"}, "Phase I dose escalation": {"assay": "Phase I dose escalation", "assay_type": "in vivo, human"}, "[2]": {"system": "BIM deletion polymorphism‐positive EGFR‐mutated NSCLC cell lines (PC‐3)", "details": "cited from earlier work"}, "[3]": {"system": "proapoptotic BIM protein (BIMEL)", "assay": "Pharmacodynamics: western blotting of PBMC protein, BIMEL", "assay_type": "in vivo, human"}, "[4]": {"assay": "Pharmacokinetics of vorinostat in serum", "assay_type": "in vivo, human", "details": "for AUC(0-t): AUC last", "summary_of_the_method": "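Patients with EGFR-mutated (exon 19 deletion or L858R) NSCLC carrying the BIM deletion polymorphism received oral vorinostat once daily on days 1-7 (200, 300 or 400 mg) with oral gefitinib 250 mg once daily, in 14-day cycles. Vorinostat was quantified in serum. Tmax is given as a median, and t1/2 and Cmax as mean ± SD per dose level.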"}, "[5]": {"system": "acetylated histone H3 (Lys27)", "assay": "Pharmacodynamics: western blotting of PBMC protein, acetylated histone H3", "assay_type": "in vivo, human"}, "[6]": {"system": "T790M‐positive EGFR‐mutated NSCLC cells", "details": "in vitro; cited from earlier work"}, "[7]": {"details": "biweekly, plus erlotinib 150 mg daily or gefitinib 250 mg daily; cited from earlier work"}, "[8]": {"details": "4 h after dose on day 2 of cycle 1, all levels"}, "[9]": {"details": "human, po, 200 mg, mean (SD), vorinostat Level 1 (200 mg) oral, n=3"}, "[10]": {"details": "human, po, 200 mg, median (range), vorinostat Level 1 (200 mg) oral, n=3"}},
  "note": "“Also recorded” adds a separate entry of the source. Read-outs that look alike come from different tables or passages of the source.",
  "data": [
    {"smiles": "COc1cc2ncnc(Nc3ccc(F)c(Cl)c3)c2cc1OCCCN1CCOCC1", "note": "[Gefitinib]", "values": [
      {"measurement": "Median T max of gefitinib", "setting": "[1]; gefitinib 250 mg, vorinostat 200 mg group", "result": 4, "unit": "h"},
      {"measurement": "Recommended phase II dose (RP2D) of gefitinib", "setting": "Phase I dose escalation; daily, with vorinostat 400 mg/day biweekly", "result": 250, "unit": "mg"}
    ]},
    {"smiles": "O=C(CCCCCCC(=O)Nc1ccccc1)NO", "note": "[Vorinostat, suberoylanilide hydroxamic acid]", "values": [
      {"measurement": "Resensitization of cells to EGFR-TKI by addition of vorinostat", "setting": "[2]", "result": "could resensitize these cells to EGFR‐TKI"},
      {"measurement": "Patients with increased proapoptotic BIM protein (BIMEL) expression", "setting": "[3]; [8]", "result": "5/11"},
      {"measurement": "Patients with increased proapoptotic BIM protein (BIMEL) expression", "setting": "[3]; 4 h after dose on day 2 of cycle 1, all levels, listed as vorinostat", "result": "five of 11"},
      {"measurement": "Patients with increased proapoptotic BIM protein (BIMEL) expression", "setting": "[3]; all levels", "result": 45.5, "unit": "%"},
      {"measurement": "Patients with increased proapoptotic BIM protein (BIMEL) expression", "setting": "[3]; level 1 (200 mg)", "result": "1/3"},
      {"measurement": "Patients with increased proapoptotic BIM protein (BIMEL) expression", "setting": "[3]; level 2 (300 mg)", "result": "3/3"},
      {"measurement": "Patients with increased proapoptotic BIM protein (BIMEL) expression", "setting": "[3]; level 3 (400 mg)", "result": "1/5"},
      {"measurement": "half-life", "setting": "[4]; human, po, 200 mg", "result": 3.6, "unit": "h"},
      {"measurement": "AUC(0-inf)", "setting": "[4]; [9]", "result": 2.43, "unit": "µM·h"},
      {"measurement": "AUC(0-inf)", "setting": "[4]; [10]", "result": 2.83, "unit": "µM·h"},
      {"measurement": "AUC(0-t)", "setting": "[4]; [9]", "result": 2.34, "unit": "µM·h"},
      {"measurement": "AUC(0-t)", "setting": "[4]; [10]", "result": 2.72, "unit": "µM·h"},
      {"measurement": "Cmax", "setting": "[4]; human, po, 200 mg, C max, mean (SD), vorinostat Level 1 (200 mg) oral, n=3", "result": 602, "unit": "nM"},
      {"measurement": "Tmax", "setting": "[4]; human, po, 300 mg", "result": 3.3, "unit": "h"},
      {"measurement": "Tmax", "setting": "[4]; human, po, 400 mg", "result": 3.5, "unit": "h"},
      {"measurement": "half-life", "setting": "[4]; human, po, 400 mg", "result": 2.1, "unit": "h"},
      {"measurement": "Cmax", "setting": "[4]; read-out: C max, median (range), vorinostat Level 1 (200 mg) oral, n=3", "result": 615, "unit": "nM"},
      {"measurement": "Cmax", "setting": "[4]; read-out: C max, median (range), vorinostat Level 3 (400 mg) oral, n=6", "result": 944, "unit": "nM"},
      {"measurement": "T max, median (range)", "setting": "[4]; vorinostat Level 1 (200 mg) oral, n=3", "result": "2.0 (1.1‐4.0) h"},
      {"measurement": "T max, median (range)", "setting": "[4]; vorinostat Level 3 (400 mg) oral, n=6", "result": "4.0 (0.9‐4.1) h"},
      {"measurement": "Patients with increased acetylated histone H3 protein expression", "setting": "[5]; [8]", "result": "10/11"},
      {"measurement": "Patients with increased acetylated histone H3 protein expression", "setting": "[5]; all levels", "result": 91, "unit": "%"},
      {"measurement": "Patients with increased acetylated histone H3 protein expression", "setting": "[5]; level 1 (200 mg)", "result": "3/3"},
      {"measurement": "Patients with increased acetylated histone H3 protein expression", "setting": "[5]; level 2 (300 mg)", "result": "3/3"},
      {"measurement": "Patients with increased acetylated histone H3 protein expression", "setting": "[5]; level 3 (400 mg)", "result": "4/5"},
      {"measurement": "Effect of vorinostat on the pharmacokinetics of gefitinib", "setting": "[1]; vorinostat 200, 300, 400 mg groups compared", "result": "unlikely to affect the pharmacokinetics of gefitinib; also recorded: did not affect the dynamics of gefitinib"},
      {"measurement": "Sensitization of cells to gefitinib", "setting": "[6]", "result": "did not sensitize T790M‐positive EGFR‐mutated NSCLC cells to gefitinib"},
      {"measurement": "Recommended phase II dose (RP2D) of vorinostat", "setting": "Phase I dose escalation; biweekly, combined with gefitinib 250 mg daily", "result": 400, "unit": "mg/day"},
      {"measurement": "Recommended phase II dose (RP2D) of vorinostat", "setting": "Phase I dose escalation; combined with gefitinib", "result": 400, "unit": "mg"},
      {"measurement": "Recommended dose of vorinostat", "setting": "[7]", "result": 400, "unit": "mg/day"}
    ]},
    {"smiles": "C=CC(=O)Nc1cc(Nc2nccc(-c3cn(C)c4ccccc34)n2)c(OC)cc1N(C)CCN(C)C", "note": "[osimertinib]", "values": [
      {"measurement": "Sensitivity to osimertinib-induced apoptosis", "setting": "[2]", "result": "resistant to osimertinib‐induced apoptosis"}
    ]}
  ]
}
